Screening data (PubChem BioAssay)
Sampled rows, rich in hits. Any-hit rate of the full collection: about 2.4%.
ANO1 block: TMEM16A chloride channel inhibitors, primary screen, cell-based, HTS. Anoctamin-1 (Mus musculus), Q8BHY3. HEK293 TMEM16A/YFP iodide influx fluorescence, ionomycin. normalized B-score (activity score, 25-100; higher = stronger inhibition) at 10 µM. hit rate 1.2% among 310,000;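 active means ratio plate-corrected score three or more library SD toward inhibition, starting fluorescence score within five deviations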;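 further: score derived from kinetic fluorescence span divided by baseline fluorescence per well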
UBC13 polyUb: UBC13 polyubiquitin chain formation inhibitors, primary screen, biochemical, TR-FRET, uHTS | Ubiquitin-conjugating enzyme E2 N (Homo sapiens), P61088 | inhibition, % at 20 µM | hit rate 0.47% among 330,000 | AID 485273, 2010; in the data active means inhibition above about 45%, passing the limit was not always enough; inconclusive means no clear call, values can overlap the other calls
ANO1 activ: TMEM16A chloride channel activators or potentiators, primary screen, cell-based, HTS; HEK293 TMEM16A/YFP-H148Q/I152L, iodide quench fluorescence; stronger effect = lower value; Anoctamin-1 (Mus musculus), Q8BHY3; AID 623877, 2012; B-score at 10 µM; hit rate 0.3% among 340,000;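 active means fluorescence-ratio B-score plate-corrected deviation score at least 3 library SD below zero, with starting fluorescence score within 5 deviations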;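 further: channel opened by trigger with iodide after compound preincubation; score built on the fluorescence ratio of max minus min over baseline; more negative score means more quench and so TMEM16A activation or potentiation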
FID counter: compounds displacing fluorescent DNA intercalator, primary screen, artefact control for HCV NS3 helicase inhibitor project, biochemical, FID fluorescence; inhibition, % at 7.9 µM; AID 1845, 2009; DNA fluorescent intercalator displacement; hit rate 0.17% among 290,000; in the data active means inhibition above about 37%;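 further: higher means more ethidium bromide displaced from hairpin DNA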
Apaf1 inhib: inhibitors of human Apaf-1 apoptosome, primary screen, biochemical, DEVD-Rh110 fluorescence, uHTS. AID 489030, 2010. Apoptotic protease-activating factor 1 (Homo sapiens), O14727. reconstituted apoptosome caspase-3 activity. inhibition, % at 20 µM. hit rate 0.71% among 330,000; active means inhibition of at least 40% at 20 µM
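System: reconstituted apoptosome with Apaf-1, cytochrome c, caspase-9, procaspase-3, dATP; Signal: Rh110 fluorescence intensity; Schedule: 30 min compound preincubation, 50 min activation, room temperature; Reagent: cytochrome c trigger plus (Z-DEVD)2-Rh110 caspase-3 substrate.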
Large screens that a line does not name were inactive.

C/C=C(\C)C(=O)NCCN1C2=NC[C@@H](C)N2C[C@@H]1Cc1ccc(OC)cc1	none
O=C1NC2=C(CCc3ccccc32)C(c2ccc(Br)cc2)N1 (configuration not stated)	Apaf1 inhib 69.1
CCSc1nnc(CNC(=O)C23CC4CC(CC(C4)C2)C3)n1C1CCCCC1	none
Cc1cc(OCC(=O)NNC(=S)NC(=O)c2ccc(Br)o2)ccc1Cl	ANO1 block 25, ANO1 activ -4.6
CCOC(=O)C(CC(=O)c1ccccc1)CC(=O)c1ccccc1	none
Cc1cccc(/C=N/n2c(-c3cc(-c4ccccc4)n[nH]3)n[nH]c2=S)c1	ANO1 activ -6.6
COC(=O)c1cc2ccsc2n1CC(=O)Nc1cc(Cl)ccc1OC	ANO1 block 25
N#Cc1nc(Cc2cccc3ccccc23)oc1N1CCOCC1	none
COCCSc1nnc(NC(=O)Cc2ccc(OC)c(OC)c2)s1	none
CCOC(=O)Nc1ccc2c(c1)N(C(=O)CN(C)C)c1ccccc1CC2	ANO1 block 100
CCCCCCCn1c2c(c(=N)c3ccccc31)CCC2	ANO1 block 100, ANO1 activ -5.1
C#CCOCCOCCOCCNc1nc(N2CCN(C(=O)[C@H]([C@@H](C)CC)n3cc(CCCN=C(N)N)nn3)CC2)nc(N2CCN(C(=O)[C@H]([C@@H](C)CC)n3cc(CCC(=O)O)nn3)CC2)n1	none (no result: ANO1 block, UBC13 polyUb, FID counter, Apaf1 inhib)
CC1CCN(S(=O)(=O)c2ccc3c(c2)N(CC(=O)NCCN2C(C)CCCC2C)C(=O)CS3)CC1 (configuration not stated)	none
COc1ccc(OC)c(-c2nnc3n2N=C(c2ccc(OC)c(OC4CCCC4)c2)CS3)c1	none (no result: ANO1 block, FID counter)
Cc1c(C)c2ccc(OCC(=O)N3CC[C@@]4(O)CCCC[C@H]4C3)cc2oc1=O	ANO1 activ -5.62
O=C(NC1CC1)C(=O)c1c(-c2ccccc2)[nH]c2ccccc12	ANO1 activ -7.55
Cc1csc2ncnc(N3CCN(S(=O)(=O)c4cccc(C(F)(F)F)c4)CC3)c12	ANO1 block 100
Cc1ccc2c(c1)NC(c1cccs1)C1=C(CC(C)(C)CC1=O)N2 (configuration not stated)	ANO1 activ -5.1
N#Cc1ccc(C(=O)CSc2n[nH]c(=O)n2-c2cccnc2)cc1	none
COc1coc(C(O)C[N+](=O)[O-])cc1=O (configuration not stated)	none
Cc1c(OCC(=O)NC2CC(C)(C)NC(C)(C)C2)ccc2c3c(c(=O)oc12)CCC3	FID counter 38.6
COC(=O)CN1C(=O)C(C)=C(c2ccc(C)cc2)S1(=O)=O	none
CCOc1ccc(C2OC34CCCCC3C(C#N)(C#N)C2(C#N)C(=N)O4)cc1OC (configuration not stated)	ANO1 activ -5
O=C(Cn1nnc(-c2ccc([N+](=O)[O-])cc2)n1)NNC(=O)c1ccccc1	none
O=S(=O)(Nc1nc2ccccc2[nH]1)c1ccccc1	none
Cc1ccc(C2=NN(Cc3nnc(-c4ccccc4)o3)C(=O)SC2)cc1	ANO1 block 25
C[C@@H]1CC[C@]2(C(=O)O)CC[C@]3(C)C(=CCC4[C@]56CC[C@@](O)(OC5)C(C)(C)C6CC[C@]43C)C2[C@H]1C (some centres not stated)	ANO1 block 100 (no result: FID counter)
c1ccc2[nH]c(CN3CCOCC3)nc2c1	none
Cc1ccc(C(=O)CN(C(=O)c2ccc(Cl)c(Cl)c2)N2C(=O)C3CCCCC3C2=O)cc1C (configuration not stated)	ANO1 activ -5.5
COC(=O)CCC(=O)OC1(C)C(=O)C2=CN(c3ccc(OC)cc3)C(c3ccc(OC)cc3)=CC2=C(Br)C1=O (configuration not stated)	none (no result: FID counter)
COc1ccc(NC(=O)CCCCCN2C(=O)c3cccc([N+](=O)[O-])c3C2=O)c(OC)c1	Apaf1 inhib 41
CC(C)CCNC(=O)C(c1ccc(O)cc1)N(C(=O)C1COc2ccccc2O1)c1cccc(O)c1 (configuration not stated)	none
CC(C)c1ccc(S(=O)(=O)/N=C2/C=CC(=O)c3ccccc32)cc1	Apaf1 inhib 71.7 (no result: ANO1 block, ANO1 activ)
O=C(Nc1ccc2nn(-c3ccccc3)nc2c1)c1cccnc1	none
COc1ccccc1NC(=S)N=Nc1c(O)[nH]c2ccc(Br)cc12	none
CSc1nnc(C)c(=O)n1COC(=O)c1ccc(S(=O)(=O)N2CCCC2)cc1	none
CCCc1cc(-c2[nH]ncc2-c2ccc3c(c2)OCCCO3)c(O)cc1O	ANO1 block 25
O=c1oc2ccccc2nc1/C=C(O)/C=C\c1ccccc1	none
Cc1cccc(N(C(=O)Nc2ccc(Cl)cc2)C2=NCC(C)S2)n1 (configuration not stated)	none
C[C@H]1CN=C(Nc2ccccc2)N1CC1CCCCCC1	ANO1 activ -6.7
Cc1ccc(C)n1-n1cnc2sc(-c3ccccc3)cc2c1=O	none
CC(=O)C1=C(O)C(=O)N(c2ccc(O)cc2)C1c1ccccc1 (configuration not stated)	none
CC(=O)OCC1OC(n2cc(F)c(=O)[nH]c2=O)C(OC(C)=O)C1OC(C)=O (configuration not stated)	none (no result: FID counter)
COc1ccc([C@@H]2[C@@H]3C(=O)N(C(C)(C)C)C(=O)[C@@H]3[C@]3(C)C(=O)N(c4cccc(Br)c4)C(=O)N23)cc1	ANO1 activ -10.8
CC1=NN(c2ccccc2)C(=O)/C1=C/c1ccc[nH]1	none
O=C1C(F)=CC(COC(c2ccccc2)(c2ccccc2)c2ccccc2)OC1n1cc(F)c(=O)[nH]c1=O (configuration not stated)	ANO1 activ -13 (no result: ANO1 block, UBC13 polyUb, FID counter, Apaf1 inhib)
O=C(O)c1cc(S(=O)(=O)Nc2cc(Cl)ccc2Oc2ccccc2)ccc1O	none (no result: ANO1 block, FID counter)
O=S(=O)(c1ccccc1)c1nc(Nc2cccc(O)c2)sc1Cl	ANO1 block 100
COc1cc(/C=C2\SC(=O)N(c3cccc(Cl)c3)C2=O)cc([N+](=O)[O-])c1O	ANO1 activ -5.6 (no result: ANO1 block)
CCC1Oc2ccc(C)cc2N(CC(=O)N(Cc2cccnc2)Cc2cccc(F)c2)C1=O (configuration not stated)	ANO1 block 100
CCCOc1ccc2ccccc2c1/C=C1\SC(=O)NC1=O	ANO1 block 100
Cc1ccc(C(=O)OCC(=O)Nc2ccc3c(c2)OCO3)c(O)c1	none (no result: ANO1 block, FID counter)
O=C(COC(=O)C12CC3CC(CC(Br)(C3)C1)C2)Nc1ccc2[nH]c(=O)[nH]c2c1	none (no result: FID counter)
CCCCc1ccc(NC(=S)NCc2ccccc2OC)cc1	none
CN(C)CCc1cc2c(c3c1ccc1ccccc13)OCO2	UBC13 polyUb inconclusive, FID counter 43
COC(=O)c1ccc(NC(=O)CCS(=O)(=O)c2ccc3c(c2)NC(=O)C(C)S3)cc1 (configuration not stated)	none
C[C@H]1[C@H](C)CC[C@]2(C(=O)O)CC[C@]3(C)C(=CC[C@@H]4[C@@]5(C)C[C@@H](O)[C@H](O)C(C)(C)[C@@H]5CC[C@]43C)[C@H]12	ANO1 activ -9.7
